Values after ≈ are worked out from the molar mass of the structure shown. Active and inactive are the calls of the source. The rule behind the calls is not given here.
Columns and labels:
THP-1 = assay: Cytotoxicity against human THP1 cells expressing p53 mutant after 48 hrs by SRB assay; format: functional, cell-based; settings: THP-1, 48 h
Bel-7402 = assay: Cytotoxicity against human Bel7402 cells after 48 hrs by MTT assay; format: functional, cell-based; settings: Bel-7402, 48 h
HT-29 [1] = assay: Antitumor activity against human HT-29 cells xenografted in athymic BALB/c nude mouse at 75 mg/kg, ip for 10 days measured after 30 days relative to placebo control; format: functional; settings: route intraperitoneal
Outline: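 Female athymic BALB/c nude mice (35-40 days old, 18-22 g). HT-29 tumours first grown from 1 × 10^7 cells injected s.c. in the axillary fossa, then excised and transplanted. Treatment started at 100-300 mm3. Groups of n=6 were dosed i.p. daily in 400 μL: saline for 10 days, 5 mg/kg for 2 days, or 75/150 mg/kg for 10 days. Caliper volume was V=1/2·a·b². Values are relative to start volume, compared with placebo by Student's t test, and mice were killed on day 30.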

A549 = assay: Cytotoxicity against human A549 cells expressing wild type p53 after 48 hrs by SRB assay; format: functional, cell-based; settings: A549, 48 h
Outline: (§1)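 Cell lines came from CCRC, Taiwan. Cells were seeded at about 5 × 10^3 per well and left overnight. They were then given serum-free medium containing 0-10 μM compound (0.08-10 μM serial dilutions) for 48 h at 37 °C. Cells were fixed with TCA (10% final), stained with SRB (0.4% final), and the dye was dissolved in 10 mM Tris with A515 read. IC50 was taken from a fitted log concentration-response curve.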

HeLa = assay: Cytotoxicity against p53-deficient human HeLa cells after 48 hrs by SRB assay; format: functional, cell-based; outline: as §1
[2] = molecular target: T1, DNA topoisomerase 1 (Homo sapiens) (UniProt P11387); assay: Induction of human recombinant topoisomerase 1-mediated cleavage of 32P-labeled linearized pRYG plasmid DNA at 2.5 uM after 30 mins by agarose gel electrophoresis
T1 sequence (whole entry): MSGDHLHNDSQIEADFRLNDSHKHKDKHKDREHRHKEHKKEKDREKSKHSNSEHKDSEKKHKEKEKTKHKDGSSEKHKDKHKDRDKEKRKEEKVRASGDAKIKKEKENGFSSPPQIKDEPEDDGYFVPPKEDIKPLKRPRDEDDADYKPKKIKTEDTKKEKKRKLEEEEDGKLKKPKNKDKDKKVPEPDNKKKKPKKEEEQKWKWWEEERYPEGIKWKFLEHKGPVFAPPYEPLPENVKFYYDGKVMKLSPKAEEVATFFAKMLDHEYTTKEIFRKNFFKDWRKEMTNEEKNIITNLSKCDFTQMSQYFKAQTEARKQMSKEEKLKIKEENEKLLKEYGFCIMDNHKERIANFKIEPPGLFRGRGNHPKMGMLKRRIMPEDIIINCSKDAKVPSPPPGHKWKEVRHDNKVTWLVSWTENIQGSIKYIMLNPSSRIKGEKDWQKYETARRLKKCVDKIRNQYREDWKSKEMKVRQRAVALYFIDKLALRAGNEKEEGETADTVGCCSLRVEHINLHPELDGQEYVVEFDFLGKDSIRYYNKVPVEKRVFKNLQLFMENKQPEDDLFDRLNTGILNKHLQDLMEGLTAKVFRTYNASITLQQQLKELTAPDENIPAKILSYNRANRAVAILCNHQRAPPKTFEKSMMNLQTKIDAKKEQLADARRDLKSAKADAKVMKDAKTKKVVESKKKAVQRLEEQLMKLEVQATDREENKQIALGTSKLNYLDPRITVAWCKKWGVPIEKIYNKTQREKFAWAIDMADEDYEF
Outline: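 Recombinant human Top I was incubated with HindIII-linearised pRYG plasmid, 3'-end-labelled with [α-32P]dCTP by Klenow fill-in (about 100000 cpm per reaction). Reactions were stopped with SDS and proteinase K at 45 °C, alkali-denatured, run on a 1% agarose gel and autoradiographed.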

SK-OV-3 [3] = assay: Reduction in topoisomerase 1 expression in human SKOV3 cells by immunocytochemistry; format: functional, cell-based
Outline: (§2)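 HT-29 and SKOV-3 cells were grown on slides and treated with compound at several concentrations, with an untreated control. Cells were fixed and permeabilised, and endogenous peroxidase was quenched with 0.3% H2O2/methanol. After blocking with 10% goat serum, slides were stained with anti-Top I (1:100, 10 h), then biotinylated secondary and avidin-biotin-HRP, and developed with DAB.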

[4] = test system: DNA topoisomerase 2 (Bos taurus); assay: Inhibition of topoisomerase 2 at 200 uM
[5] = molecular target: T1, DNA topoisomerase 1 (Homo sapiens); assay: Inhibition of DNA topoisomerase 1-mediated supercoiled Escherichia coli pBR322 DNA relaxation upto 25 uM after 30 mins
[6] = Cytotoxicity against p53-deficient human Hep3B cells after 48 hrs by SRB assay; format: functional, cell-based, Hep 3B2; outline: as §1
HT-29 [7] = assay: Reduction in topoisomerase 1 expression in human HT-29 cells by immunocytochemistry; format: functional, cell-based; outline: as §2
SK-OV-3 [8] = assay: Induction of apoptosis in human SKOV3 cells assessed as apoptotic cells at 5 ug/mL after 24 hrs by annexin V/propidium iodide-based flow cytometry; format: functional
Outline: (§3)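 SKOV-3 or HT-29 cells (1-5 × 10^6 cells/mL) were incubated with 0, 5 or 10 μg/mL compound for 24 h. They were then washed and stained with EGFP-Annexin V/PI and analysed immediately by flow cytometry. Annexin V+/PI− cells were scored as apoptotic; PI-permeant cells were scored as necrotic.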

MCF7 = assay: Cytotoxicity against estrogen receptor-positive human MCF7 cells expressing wild type p53 after 48 hrs by SRB assay; format: functional, cell-based; settings: MCF7, 48 h; outline: as §1
Mus musculus = assay: Toxicity in athymic BALB/c nude mouse xenografted with human HT-29 cells assessed as morbidity at 75 mg/kg, ip for 10 days measured after 30 days; format: organism-based; set-up: dose 75 mg/kg, route intraperitoneal; settings: in vivo, 720 h
Outline: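 Nude mouse HT-29 xenograft model as above: female athymic BALB/c, 18-22 g, n=6 per group. Dosing was i.p. daily in 400 μL for 10 consecutive days at 75 or 150 mg/kg, with saline controls. Body weight and tumour volume were recorded every 4 days, and the study ended on day 30. Weights were compared with controls by Student's t test.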

HT-29 [9] = assay: Induction of apoptosis in human HT-29 cells assessed as apoptotic cells at 5 ug/mL after 24 hrs by annexin V/propidium iodide-based flow cytometry; format: functional; outline: as §3
HT-29 [10] = assay: Induction of apoptosis in human exponentially growing HT-29 cells; format: functional, cell-based; settings: TDE = time-dependent effect
SK-OV-3 [11] = assay: Cytotoxicity against human SKOV3 cells after 48 hrs by MTT assay; format: functional, cell-based; settings: SK-OV-3, 48 h
Outline: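 Cells were seeded at about 5 × 10^3 per well, then given serum-free medium containing 0-10 μM test compound for 48 h at 37 °C. MTT was added at 0.5 mg/mL final for 4 h at 37 °C. Formazan was dissolved in DMSO and OD570 read. IC50 values (50% cell death) came from a fitted log concentration-response curve.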

Activity [2]: Active | inhibition [4]: inactive | inhibition [5]: inactive
Compound: CCn1cc(-c2nc3ccc([N+](=O)[O-])cc3o2)c(=O)c2cc(F)c(N3CCNC(C)C3)c(F)c21 (stereo unspecified)
IC50 (THP-1): 3500 nM | IC50 (Bel-7402): 200 nM | Activity (HT-29 [1]): 52% | GI50 (A549): 800 nM | IC50 (A549): 1500 nM | GI50 (HeLa): 1100 nM | IC50 (HeLa): 2400 nM | Activity (SK-OV-3 [3]): Dose-dependent effect | GI50 [6]: 1500 nM | IC50 [6]: 3900 nM | Activity (HT-29 [7]): Dose-dependent effect | Activity (SK-OV-3 [8]): 7.4% | GI50 (MCF7): 3000 nM | IC50 (MCF7): 6800 nM | Activity (Mus musculus): Non-toxic | Activity (HT-29 [9]): 23.5% | Activity (HT-29 [10]): tde | IC50 (SK-OV-3 [11]): 0.55 µg/mL (≈ 1.17 µM)
